Experimental data: ChEMBL document CHEMBL1157679, “Substituted aryl malonamates as new serine beta-lactamase substrates: structure-activity studies” (Bioorg Med Chem, 2010)

What was measured:
[1] = Activity at beta-lactamase TEM-2 by spectrophotometry
Method in brief: (§1)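 Steady-state kinetics in 100 mM MOPS, pH 7.5, 25 °C. Substrate stocks were made in DMSO and diluted into buffer to a final DMSO below 5%. Initial rates of enzyme-catalysed turnover were followed spectrophotometrically. Steady-state parameters were derived from these initial rates. Buffer hydrolysis of the substrates was measured separately as pseudo-first-order rate constants.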

[2] = Ratio of Kcat to Km for beta-lactamase TEM-2; method in brief: as §1
[3] = Inhibition of beta-lactamase TEM-2 assessed as inhibition of cephalothin turnover by spectrophotometry
Method in brief: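 TEM-2 enzyme (0.2 μM) was incubated with 3 mM inhibitor in 100 mM MOPS, pH 7.5, at 25 °C (DMSO below 5% final). Residual activity against 0.2 mM cephalothin was read spectrophotometrically over incubation time. Exponential fitting gave pseudo-first-order inactivation constants, which were converted to second-order rate constants.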

SMILES | Km [1] [µM] | kcat [1] | kcat/Km [2] | kcat/Km [3] [M⁻¹ s⁻¹]
C[C@H](C(=O)NCc1ccccc1)C(=O)Oc1cccc(C(=O)O)c1 | > 200 | > 7.2 ×10⁻⁴ /s | 3.6 M⁻¹ s⁻¹ | –
O=C(CC(=O)Oc1cccc(C(=O)O)c1)NCc1ccccc1 | 1.42 | 28 s⁻¹ | 1.95 ×10⁴ /s/M | –
O=C(O)c1cccc(OC(=O)C2CCN(Cc3ccccc3)C2=O)c1 (centres undefined) | > 220 | > 1.1 ×10⁻⁴ /s | 0.54 M⁻¹ s⁻¹ | –
O=C(CP(=O)(O)Oc1cccc(C(=O)O)c1)NCc1ccccc1 | – | – | – | < 1
O=C(O)c1cccc(OC(=O)C(Cc2ccccc2)C(=O)NCc2ccccc2)c1 (centres undefined) | > 200 | > 9.4 ×10⁻⁴ /s | 4.7 M⁻¹ s⁻¹ | –
O=C(O)c1cccc(OC(=O)C2Cc3ccccc3N(Cc3ccccc3)C2=O)c1 (centres undefined) | – | – | < 0.9 M⁻¹ s⁻¹ | –
O=C(CC(=O)N(Cc1ccccc1)Cc1ccccc1)Oc1cccc(C(=O)O)c1 | 1800 | 0.21 s⁻¹ | 1.2 ×10² /s/M | –
CO[C@@H](C(=O)NCc1ccccc1)C(=O)Oc1cccc(C(=O)O)c1 | – | – | < 6 M⁻¹ s⁻¹ | –
CN(Cc1ccccc1)C(=O)CC(=O)Oc1cccc(C(=O)O)c1 | – | – | < 0.2 M⁻¹ s⁻¹ | –
